In the library only some 5% were active in any assay of this set; here they are far more common.
UPR CHOP act – activators of apoptotic arm of unfolded protein response (CHOP); CHO-CHOP luciferase reporter, UPR activation, luminescence; percent of tunicamycin response over DMSO baseline; activation, % at 10 µM; hit rate 0.34% among 330,000;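 active = at 10 µM dose, activation of 40% or more, normalized to positive control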
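Assay system: CHO-CHOP cells, stable luciferase reporter of PERK-eIF2a-CHOP signalling / Buffer or medium: F12 plus 10% serum / Compound dosing: one dose, 10 µM in 0.5% DMSO / Times: 6 h compound treatment, 37 °C / Technique: luciferase luminescence / Read-out: % reporter activation, DMSO baseline versus tunicamycin full activation / Benchmarks: tunicamycin and DMSO controls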
T cruzi repl – T. cruzi replication inhibition; T. cruzi beta-gal in NIH3T3, luminescence, 90 h; inhibition, % (no concentration beside the values); hit rate 1.4% among 300,000; AID 1885;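 active = mean inhibition across valid replicates above about 55%, limit read from the data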;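 also: signal also drops with host cell toxicity which is not excluded here; higher percent means less beta-gal luminescence so fewer parasites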
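Material: NIH/3T3 host cells with β-galactosidase reporter T. cruzi; Input: 5,000 host fibroblasts per well; Medium: DMEM, 2% fetal bovine serum; Compound: 50 nL DMSO compound solution per well; Schedule: 3 h host attachment, then at least 90 h co-culture; Detection: luminescent β-galactosidase signal after 60 min lysis.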
Beta apoptosis – blocks beta cell apoptosis. INS-1E cytokine-induced death, ATP luminescence, 48 h; percent of positive-control rescue, neutral wells zero. protection from apoptosis, % (concentration not given with the values). hit rate 0.8% among 300,000. AID 435005;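 active = Every replicate reaches about 75%, or at least half do and their mean reaches it too, limit read from the data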;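 also: higher means more ATP so stronger rescue from cytokine killing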
CSC inhib – blocks cancer stem cells. inhibition, % at 7.5 µM. hit rate 1.1% among 300,000. AID 2717. cancer stem cell-like cells viability, luminescence; in the data active = inhibition above about 75%; tested in HMLE shEcad cells
Mdm2-MdmX inh – inhibitors of human Mdm2/MdmX interaction; hit rate 3% among 330,000; O15151+Q00987; SaOS-2 split-luciferase Mdm2/MdmX complementation, luminescence; inhibition, % at 8 µM;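 active = inhibition of at least 50% at 8 µM in the primary screen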
Target sequence (O15151 whole entry, looked up): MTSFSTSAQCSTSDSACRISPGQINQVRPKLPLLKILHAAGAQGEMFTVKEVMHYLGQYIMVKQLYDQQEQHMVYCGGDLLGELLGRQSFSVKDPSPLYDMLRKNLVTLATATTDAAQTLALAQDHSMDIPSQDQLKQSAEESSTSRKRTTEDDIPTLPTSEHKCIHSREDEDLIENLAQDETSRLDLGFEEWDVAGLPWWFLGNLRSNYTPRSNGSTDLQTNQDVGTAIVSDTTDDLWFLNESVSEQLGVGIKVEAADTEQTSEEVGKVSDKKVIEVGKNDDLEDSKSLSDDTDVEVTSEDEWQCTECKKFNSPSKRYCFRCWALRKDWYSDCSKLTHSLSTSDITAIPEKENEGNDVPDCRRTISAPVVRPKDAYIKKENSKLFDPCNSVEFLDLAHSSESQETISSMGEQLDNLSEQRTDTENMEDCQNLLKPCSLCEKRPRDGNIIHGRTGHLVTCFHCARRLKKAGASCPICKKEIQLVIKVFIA
Target sequence (Q00987 whole entry, looked up): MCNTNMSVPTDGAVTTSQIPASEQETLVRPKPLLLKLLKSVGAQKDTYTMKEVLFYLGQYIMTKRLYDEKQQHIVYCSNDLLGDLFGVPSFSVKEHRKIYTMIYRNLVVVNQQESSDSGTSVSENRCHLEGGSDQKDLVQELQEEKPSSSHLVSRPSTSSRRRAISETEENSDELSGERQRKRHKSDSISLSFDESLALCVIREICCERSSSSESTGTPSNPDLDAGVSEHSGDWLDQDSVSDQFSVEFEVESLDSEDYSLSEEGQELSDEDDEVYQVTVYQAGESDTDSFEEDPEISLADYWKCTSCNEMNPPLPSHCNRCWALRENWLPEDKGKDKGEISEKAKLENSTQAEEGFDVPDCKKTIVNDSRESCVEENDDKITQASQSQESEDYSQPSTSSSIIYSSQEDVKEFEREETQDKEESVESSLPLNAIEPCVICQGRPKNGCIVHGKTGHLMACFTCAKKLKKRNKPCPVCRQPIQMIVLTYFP
XBP1 UPR activ – activators of adaptive arm of unfolded protein response (XBP1); CHO-XBP1 luciferase reporter, IRE1-XBP1 UPR activation, luminescence; percent of tunicamycin response, DMSO as zero; activation, % at 20 µM; hit rate 0.33% among 330,000; AID 463104;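 active = versus positive control, 20 µM dose yields 30% or more activation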
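Signal: luciferase luminescence; Assay system: CHO-XBP1 luciferase reporter cells; Amount: one thousand reporter cells per well; Dosing: 20 µM single concentration, DMSO 1%; Benchmarks: high control tunicamycin 10 µg/mL final, low control DMSO vehicle only; Schedule: 6 h compound exposure at 37 °C, 5% CO2; Evaluation: percent activation relative to tunicamycin reference.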
Large screens that a line does not name were inactive.

COc1ccc(/C=N/NC(=O)c2nc(-c3ccccc3)cc(-c3ccccc3)n2)cc1	none
CC1(C)CC(=O)N(c2ccccc2)C1(C)O (centres undefined)	none
Cc1ccc(SC[C@H](C)CN2CC[C@H](C)CCC2=O)cc1	none
CCOC(=O)Cc1c(C)c2c(C)nn(-c3ccccc3)c2oc1=O	none
CC/C(=C/c1ccccc1)c1cccc2[nH]c3c(OC)cccc3c12	CSC inhib 131.0 (no result: UPR CHOP act, Mdm2-MdmX inh, XBP1 UPR activ)
CCCN(CC(=O)Nc1ccccc1C)C(=O)CCN1C(=O)c2cccc([N+](=O)[O-])c2C1=O	none
COc1ccc(N2C(=O)CC(Sc3nc4ccccc4s3)C2=O)cc1 (centres undefined)	none
CN(C)c1cc[n+](Cc2c(Cl)cccc2Cl)cc1	Beta apoptosis 97.3
C[C@@H](C(=O)NC1CCN(Cc2ccccc2)CC1)N1C(=O)N2CCc3c([nH]c4ccccc34)[C@@]2(C)C1=O	T cruzi repl 59.2
COC(=O)C1=C(C)NC(=O)/C1=C\N(C)C	none
CCOC(=O)N/N=C\c1ccc([N+](=O)[O-])s1	none (no result: Beta apoptosis)
O=C(/C=C/c1cn(-c2ccccc2)nc1-c1cccc(Cl)c1)N1CCN(c2ccccn2)CC1	T cruzi repl 73
CCOc1ccc(S(=O)(=O)NN2Cc3ccccc3C2=N)cc1	none
CN(C)C(=O)CCC(=O)N(C)CC1CCCN(CCc2ccc(F)cc2)C1 (centres undefined)	none (no result: Beta apoptosis)
O=C(NNC(=O)c1cc(F)c(F)cc1Cl)c1ccc(NS(=O)(=O)c2cccs2)cc1	none (no result: T cruzi repl)
O=S(=O)(CC(CN1CCCCC1)N1CCCCC1)c1ccc2ccccc2c1 (centres undefined)	T cruzi repl 71 (no result: UPR CHOP act, Beta apoptosis, CSC inhib, Mdm2-MdmX inh, XBP1 UPR activ)
CN1CCN(Cc2ccc(Sc3ccc(Cl)cc3)c([N+](=O)[O-])c2)CC1	T cruzi repl 66.2, CSC inhib 86.0
Cc1c(C(=O)Nc2ccc(Nc3ccccc3)cc2)cccc1[N+](=O)[O-]	none
C=CCn1c(SCc2ccc(F)cc2)nnc1-c1sc2nc(C)cc(C)c2c1N	T cruzi repl 63
CCCCCCC1CC(C)(C(=O)CNc2nncs2)OC1=O (centres undefined)	T cruzi repl 62
Cc1cc(/C=N/N2CCN(C)CC2)c(C)n1-c1ccccc1F	T cruzi repl 67.1
CC(C)C(=O)N(c1ccc2oc(=O)sc2c1)S(=O)(=O)c1cccs1	none
C/C=C/c1ccc(OCC(O)CNCCc2ccc(OC)cc2)c(OC)c1 (centres undefined)	none
O=C(CC(C(=O)N1CCc2ccccc21)n1ccnc1)N1CCc2ccccc2C1 (centres undefined)	T cruzi repl 72.2
CN(C)CCN(C(=O)c1ccc(S(=O)(=O)N2CCCC2)cc1)c1nc2ccc(Br)cc2s1	T cruzi repl 56.6
CCOC(=O)c1c(NC(=O)Cc2ccccc2)sc2c1CCN(C)C2	T cruzi repl 55
O=C(NC1=C(Nc2ccc(F)cc2)C(=O)c2ccccc2C1=O)c1ccc(Cl)cc1	Beta apoptosis 87.0
CN1CCN(CC(=O)Nc2nnc(-c3cccs3)s2)CC1	none
Cc1cccc(-n2ncc3c2CCCC3NC(=O)c2ccc[n+]([O-])c2)c1C (centres undefined)	none
CC(C)(C)OC(=O)CNC(=O)c1nc[nH]c1C(=O)NCc1ccc(CNC(=O)OC(C)(C)C)cc1	none
C=CCn1c(OCc2ccccc2)n[nH]c1=S	none
O=C(c1ccc(S(=O)(=O)N2CCCC2)cc1)N(c1ccc(F)cc1)C1C=CS(=O)(=O)C1 (centres undefined)	none
O=C(NC(=O)N1CCN(c2cccc(Cl)c2)CC1)c1ccc(Cl)cc1	CSC inhib 110
COc1ccc2[nH]c(=O)c(CN(Cc3ccco3)C(c3nnnn3Cc3ccccc3)C(C)C)cc2c1 (centres undefined)	T cruzi repl 75.5
CCNC(=O)NC(=O)COC(=O)CCc1nc(=O)c2ccccc2n1C	none
CCCCCCSc1cc(-c2nc3ccc(C)cn3c2NCc2ccccc2)ccc1OC	Beta apoptosis 117
Brc1cc2c(cc1Br)OCCOCCOCCOCCO2	none
CC(C)c1ccc(NC2CCCN(C(=O)c3ccc(N4CCOCC4)cc3)C2)cc1 (centres undefined)	none
CC(C(=O)OCC(=O)Nc1ccc(S(=O)(=O)N2CCCCC2)cc1)N1C(=O)c2ccccc2C1=O (centres undefined)	none
Cc1ccc2nc(NC(=O)c3ccc(NS(=O)(=O)c4cccs4)cc3)sc2c1	CSC inhib 104.1
COc1ccccc1NC(=O)CN1CCC(c2nc3ccc(C)cc3[nH]2)CC1	none
O=C(c1ccc([N+](=O)[O-])s1)N1CCN(c2cccc(Cl)c2)CC1	Beta apoptosis 92
CC(=O)O/N=C/c1c(N2CCOCC2)n(C)c2ccccc12	T cruzi repl 61.0
CN1CCN(CCCN(Cc2ccco2)C(=S)Nc2ccc(Cl)cc2)CC1	none
COc1cc(/C=C/c2ccc3c(Br)cc(Br)c(O)c3n2)ccc1O	CSC inhib 115 (no result: UPR CHOP act, Mdm2-MdmX inh, XBP1 UPR activ)
COC(=O)C1N[C@@H]([C@@H](NC(=O)COc2ccccc2)C(=O)NCc2ccsc2)SC1(C)C (some centres undefined)	none
COc1ccc(C(C[N+](=O)[O-])C2(c3ccc(OC)c(OC)c3)C(=O)c3ccccc3C2=O)cc1 (centres undefined)	CSC inhib 89 (no result: UPR CHOP act, Mdm2-MdmX inh, XBP1 UPR activ)
Oc1c(N=NC(=S)Nc2ccccc2F)c2ccccc2n1Cc1ccccc1Cl	T cruzi repl 68.0
COc1ccc(C2CC(c3ccc4ccccc4c3OC(C)=O)=NN2C(C)=O)cc1 (centres undefined)	Beta apoptosis 95.6
C/C(=N\Nc1nc(N2CCCCC2)nc(N2CCOCC2)n1)c1ccccc1O	T cruzi repl 55 (no result: Beta apoptosis)
Cc1ccc(-n2ncc3c2CCCC3NC(=O)c2ocnc2C)cc1C (centres undefined)	Beta apoptosis 79.9
CN1/C(=C\C(=O)C[n+]2cccc(Br)c2)C(C)(C)c2ccccc21	Beta apoptosis 100.2
NC(=O)c1ccc(CN2CCc3ccccc3C2)cc1	none (no result: Beta apoptosis)
CC(=O)N1CCN(c2ccc(Oc3ccc([N+](=O)[O-])c(C(F)(F)F)c3)cc2)CC1	Beta apoptosis 95
O=C(CNC(=O)c1ccccc1)N/N=C/c1ccc([N+](=O)[O-])s1	T cruzi repl 76.0
COc1ccc([C@H]2CC(=O)C=C(c3ccnc4ccc(Cl)cc34)C2)cc1	Beta apoptosis 89.2 (no result: T cruzi repl)
COc1ccc(C(=O)c2c(C)c3ccccc3n2CC(O)CNC(C)C)cc1 (centres undefined)	Beta apoptosis 102
COc1cc(NC(=O)C2CCCCC2)c(OC)cc1NC(=O)c1ccccc1	none
CCC(C(=O)OC)n1cnc2c(nnn2-c2ccc(C)cc2)c1=O (centres undefined)	none
